# CYP2C19 act = activators of human cytochrome P450 2C19; P33261; activation factor at 5 µM; AID 1025; recombinant CYP2C19, luciferin-H EGE luminescence; active compounds read high; 0 = fully inhibited enzyme, 1 = untreated enzyme; 96,000 tested, under 10 active;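 active = activation factor of at least 2 at 5 µM in the primary screen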;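 also: 0 = wells with 2.5 mM tranylcypromine and 1 = vehicle-only wells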
# CYP2C9 act = CYP2C9 (human) activation | P11712 | recombinant CYP2C9, luciferin-H conversion, luminescence; active compounds read high; factor 1 = untreated enzyme, 0 = blocked | activation factor at 5 µM | actives 1.4% (n = 96,000) | AID 1024;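 active = activation factor of 2 or more for CYP2C9 at a 5 µM dose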;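 also: 0 = sulfaphenazole-blocked wells and 1 = vehicle-only wells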
# Target sequence (P11712 whole entry, looked up): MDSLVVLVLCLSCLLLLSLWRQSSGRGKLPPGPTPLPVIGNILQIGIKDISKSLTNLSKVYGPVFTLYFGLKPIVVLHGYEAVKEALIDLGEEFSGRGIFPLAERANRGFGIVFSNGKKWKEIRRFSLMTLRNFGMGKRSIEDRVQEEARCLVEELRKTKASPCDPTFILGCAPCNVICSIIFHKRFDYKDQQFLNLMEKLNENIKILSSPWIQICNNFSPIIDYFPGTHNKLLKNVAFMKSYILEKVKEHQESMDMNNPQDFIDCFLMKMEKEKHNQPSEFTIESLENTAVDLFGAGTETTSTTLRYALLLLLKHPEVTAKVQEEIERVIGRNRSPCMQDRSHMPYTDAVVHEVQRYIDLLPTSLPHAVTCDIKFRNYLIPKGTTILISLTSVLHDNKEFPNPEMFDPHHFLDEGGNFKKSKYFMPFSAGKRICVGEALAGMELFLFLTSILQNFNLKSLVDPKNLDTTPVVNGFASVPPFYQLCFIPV
# CYP2C19 inhib = blocks human cytochrome P450 2C19. inhibition, % at 5 µM. AID 778. CYP2C19 Supersomes, luciferin-H EGE luminescence, 30 min. P33261. actives 21% (n = 96,000);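 active = CYP2C19 inhibition above a set limit at 5 µM in the primary screen, cut at about 50% in these data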;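 also: plate controls were negative control wells for no effect and 2.5 mM tranylcypromine positive control for full effect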
# Ecoli WT expand = growth inhibitors of E. coli BW25113 wild type | growth inhibition, % at 100 µM | AID 710 | actives 0.15% (n = 98,000) | OD600 absorbance;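 active = growth inhibition above about 50% at one test dose, limit read from the data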;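 also: growth measured after 20 h incubation at 37 °C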
# tolC growth inh = blocks growth of E. coli BW25113 tolC mutant; OD615; growth inhibition, % at 10 µM (by protocol); actives 2.2% (n = 65,000); AID 573;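 active = growth inhibition at or above a cutoff equal to the mean over every tested compound plus 3 SD, cut at about 60% in these data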;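 also: growth measured after 20 h incubation at 37 °C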
#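 signal = optical density read at 615 nm | test system = E. coli ΔtolC::kan strain BW25113 | timing = 20 h compound exposure of bacteria at 37 °C | buffer or medium = LB medium plus 50 µg/mL kanamycin | compound dosing = 10 µM final, single dose | evaluation = % inhibition of E. coli growth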
# CYP2C9 inh = inhibitors of human CYP2C9 | actives 20% (n = 96,000) | P11712 | inhibition, % at 5 µM | CYP2C9 Supersomes, luciferin-H conversion, luminescence;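 active = blocking of liver enzyme CYP2C9 beyond about 50% at 5 µM, limit read from the data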
# The depositor's hits bear a star; · = not tested or not shown. Only some compounds are listed: those with a hit (about 29% of all), similar ones and a draw of the others.
SMILES,CYP2C19 act,CYP2C9 act,CYP2C19 inhib,Ecoli WT expand,tolC growth inh,CYP2C9 inh
CCCCCNC(=O)CN(c1ccc2c(c1)OCO2)S(C)(=O)=O,0.5,0.9,45.6,-2.0,·,10.4
O=C(CS(=O)(=O)c1c[nH]c2ccccc12)N1CCCc2ccccc21,0.1,1.8,94.2*,8.0,·,-81.2
O=C(C(=O)N1CCCc2ccccc21)c1c[nH]c2ccccc12,0.3,1.5,66.8*,8.0,·,-46.6
O=C(O)CSc1nnc(Cn2cnc3ccccc32)n1CCc1ccccc1,1,0.9,-2.4,-3.0,-7.3,13.0
c1cncc(CSc2nnc(-c3cccnc3)n2Cc2ccco2)c1,0.9,0.7,10.5,-2.0,-17.3,29.3
CN1CCN(C(=O)c2ccc3ccccc3c2)CC1,0.9,1.3,12.8,8.0,3.0,-28.7
Cc1cc(=O)oc2cc(Oc3ncccn3)ccc12,0.8,0.9,17.2,11.0,5.9,7.2
Cc1cc2cc(CN(Cc3nnnn3C3CCCCC3)CC3CCCO3)c(=O)[nH]c2cc1C (stereo not given),0.3,0.6,69.2*,1.0,19.9,37.6
Cc1ccc2[nH]c(=O)c(CN(Cc3cccnc3)Cc3nnnn3CCN3CCOCC3)cc2c1,0.7,0.8,27.2,-10.0,-8.9,16.1
Cc1sc(=NC(=O)c2ccco2)n(C)c1-c1ccccc1,0.6,0.3,40.5,9.0,·,65.2*
FC(F)(F)c1cccc(Cn2nnnc2-c2ccc(Cl)cc2)c1,0.1,0.4,92.3*,-4.0,·,61.3*
CCOC(=O)c1sc(NC(=O)CSc2nnc3c4ccccc4n(CC)c3n2)nc1C,·,·,·,·,1.9,·
CCc1ccc(S(=O)(=O)NCc2cn3ccsc3n2)s1,0.5,1,47.1,1.0,-6.7,-1.1
Cc1ccc(C(=O)COC(=O)c2cc(Cl)nc3ccccc23)cc1,0.3,1.5,65.0*,-3.0,·,-53.4
O=S(NC1CCCCC1)C12CC3CC(CC(C3)C1)C2 (stereo not given),0.9,1.1,7.9,-3.0,42.8,-6.6
Cc1cc(C(=O)CN2C(=O)NC(Cc3c[nH]c4ccccc34)C2=O)c(C)n1C (stereo not given),0.3,0.8,67.3*,-7.0,-2.0,19.4
Cn1c(N)c(C(=O)NCc2ccccc2)sc1=S,0.5,0.6,53.2*,11.0,-3.1,37.8
O=C(CNS(=O)(=O)c1ccc(Br)s1)N1CCN(c2ncccn2)CC1,0.6,0.4,42.0,7.0,-8.0,61.4*
CSCCC(C(=O)OCC(=O)c1ccc(C)c(C)c1)N1C(=O)c2cc(Cl)c(Cl)cc2C1=O (stereo not given),1,0.6,4.4,-7.0,·,43.7
CCOc1ccc(NC(=O)N(CCCN2CCOCC2)Cc2cccnc2)cc1,0.2,0.5,78.1*,3.0,·,53.8*
O=C(CSC1=NCCS1)N1CCN(c2ccccc2)CC1,·,·,·,·,-5.7,·
CCOc1ccc(C(=O)NCc2ccco2)cc1,0.3,1,65.5*,14.0,-6.3,-1.4
CC1(C)CC(=O)N(CC(=O)NCc2ccccc2)c2ccccc2S1(=O)=O,0.3,0.6,69.3*,-2.0,-7.4,38.7
CCOc1ccc(N2C(=O)NC(Cc3c[nH]c4ccccc34)C2=O)cc1 (stereo not given),0.7,0.6,29.5,-3.0,11.8,36.0
CC(C)CN(CC(C)C)c1nc(N)c(C#N)c(CC#N)c1C#N,0.3,0.1,69.1*,-4.0,15.9,85.6*
SMILES,CYP2C19 act,CYP2C9 act,CYP2C19 inhib,Ecoli WT expand,tolC growth inh,CYP2C9 inh
O=C1C=C(NCc2ccco2)C2(CCCCC2)O1,0.9,0.9,7.9,5.0,-15.1,7.2
O=C1C(N2CCOCC2)=C(n2nnc3ccccc32)C(=O)c2ccccc21,0,0.1,100.3*,9.0,·,90.0*
O=C(Cn1nc(Cc2cccnc2)c2ccccc2c1=O)Nc1ccc2c(c1)OCO2,0.8,0.6,19.8,-7.0,11.5,43.0
CCOC(=O)C1=Nc2ccccc2C1=[N+]=[N-],0.6,0.7,39.5,100.0*,8.2,27.1
O=C(CCSCCC(=O)NCc1cccs1)NCc1cccs1,0.6,0.4,35.4,1.0,-18.9,62.5*
Cn1c(NC(=O)c2ccccc2NC(=O)C(C)(C)C)nc2ccccc21,1.1,0.9,-13.7,-1.0,99.4*,8.4
COc1cccc2sc(Nc3nnc(-c4ccccc4Cl)o3)nc12,1,1.2,-4.3,2.0,-11.2,-19.8

# Screens (PubChem BioAssay)
